Experimental data: paper PMC4847003 (International Journal for Parasitology: Drugs and Drug …, 2015)
Counter-ions that a name gives are not always drawn. Like-named read-outs stand apart in the source and are kept apart here.

Experiments:
[1] = Host cell number in the same well of the amastigote image-based assay; design: species or system mouse; settings: mouse, 3T3 host cells infected with T. cruzi
3T3 host cells = test: as above; design: species or system mouse; settings: for SI (3T3): 3T3 IC50 or highest dose tested / amastigote IC50
HEK293 cells = test: HEK293 viability assay; format: cell-based, human; settings: for Selectivity (SI) of T. cruzi amastigotes to HEK293 cells: based on solid samples; for IC50: read-out: IC50 HEK293 (μM ± SD)
[2] = tested on: Trypanosoma cruzi amastigotes; test: Image-based T. cruzi amastigote assay in 3T3 fibroblasts, 48 h compound exposure; format: cell-based, Trypanosoma cruzi Tulahuen strain; settings: Fibroblast
T. cruzi trypomastigotes = test: Trypomastigote viability assay; format: cell-based, Trypanosoma cruzi Tulahuen strain; settings: for activity against the trypomastigote: Malaria Box retest; for IC50: read-out: IC50 T. cruzi Trypomastigote (μM ± SD)
T. cruzi amastigotes = test: Residual amastigotes following compound treatment, 48 and 72 h image-based assay; format: cell-based, Trypanosoma cruzi Tulahuen strain; settings: for Emax at 18 µM / IC50: Trypanosoma cruzi; for Emax at 18 µM: read-out: % of infections removed at Emax concentration; for IC50: read-out: IC50 value against T. cruzi amastigotes
How it was run: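 3T3 fibroblasts seeded at 1 × 10³ cells/well in collagen-coated 384-well plates, then infected with T. cruzi trypomastigotes. Free parasites were washed off with PBS after 24 h. Test compound was given as a dose series, pre-diluted 1:21 in water, for 48 or 72 h. Cells were fixed in 4% paraformaldehyde and stained with Hoechst in 0.1% Triton X-100. Residual intracellular spots at the Emax concentration were scored, including by eye.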

Y strain infection = settings: ref Moraes et al., 2014, cited from earlier work
[3] = tested on: Tulahuen strain parasites in U2OS cells; settings: 96 h treatment, high concentrations; ref Moraes et al., 2014; cited from earlier work
3T3 cells = test: Activity against sub-confluent 3T3 cells; format: cell-based, mouse; settings: at 73 μM, seeding density of 1000 cells per well
How it was run: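 3T3 cells seeded at 1000 to 62 cells/well in collagen-coated 384-well plates and grown 48 h. Wells were washed twice and refilled with growth medium. A test-compound dose series was added in duplicate per density, with 30 μM puromycin (positive) and 0.37% DMSO (negative) controls. After a further 48 h, 70 μM final resazurin was added. […] Averaged over duplicate experiments.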

[4] = read-out: IC50 value against T. cruzi amastigotes, Malaria Box primary screening
[5] = read-out: T. cruzi amastigote IC50 (μM ± SD), Malaria Box sample stored in 100% DMSO, two independent experiments
[6] = Trypanosoma cruzi, read-out: T. cruzi Trypomastigote % activity at highest dose
[7] = solid sample, 48 h, 2 independent experiments
[8] = read-out: 3T3 % activity highest dose, at 9.2 μM, DMSO sample

## CC[C@@]1(O)C(=O)OCc2c1cc1n(c2=O)Cc2cc3ccccc3nc2-1 [Camptothecin, camptothecin]
[1]
  cytotoxicity at 48 h, 5 µM: 38%
  cytotoxicity at 48 h, 16.8 µM: 44%
3T3 host cells; library DMSO stock
  SI (3T3): >49.41
3T3 host cells; solid sample
  SI (3T3): >55.56

## COc1c(C)c2c(c(O)c1C/C=C(\C)CCC(=O)[O-])C(=O)OC2.[Na+] [Sodium Mycophenolate, sodium mycophenolate]
3T3 host cells; library DMSO stock
  SI (3T3): >19.11
3T3 host cells; read-out: Host % activity at highest dose, 3T3, at 17.2 μM, library DMSO stock
  cytotoxicity: 30%

## CCOc1cccc2sc(N(Cc3cccnc3)C(=O)C3CCCCC3)nc12 [MMV001230]
HEK293 cells
  Selectivity (SI) of T. cruzi amastigotes to HEK293 cells: > 94.52
3T3 host cells; based on solid samples
  SI (3T3): > 87.26

## CC1CS(=O)(=O)CCN1/N=C/c1ccc([N+](=O)[O-])o1 (stereo not drawn) [Nifurtimox, nifurtimox]
HEK293 cells
  Selectivity (SI) of T. cruzi amastigotes to HEK293 cells: > 251.1
[2]; [4]
  IC50: 0.764 µM
[2]; [5]
  IC50: 0.59 ± 0.1 µM
[1]
  cytotoxicity at 48 h, 153.1 µM: 32%
3T3 host cells; based on solid samples
  SI (3T3): > 231.8
3T3 host cells; solid sample
  SI (3T3): >157.41
3T3 host cells; Malaria Box primary screening
  activity against host cells: no corresponding activity against host cells

## CN(C)c1ccc(Nc2c3ccccc3nc3ccccc23)cc1 [STL088556, N′-(acridin-9-yl)-N,N-dimethylbenzene-1,4-diamine]
HEK293 cells; Homo sapiens, HEK293, read-out: HEK293 % activity at highest dose
  activity at 79.4 µM: 115%
[2]; read-out: T. cruzi amastigote % activity
  activity at 73 µM: 62%
[2]; [5]
  IC50: 2.37 ± 1.51 µM
T. cruzi trypomastigotes; [6]
  inhibition at 10.9 µM: 65%
[1]
  cytotoxicity at 48 h, 9.2 µM: 30%
  cytotoxicity at 48 h, 73.3 µM: 62%

## Clc1ccccc1C(c1ccccc1)(c1ccccc1)n1ccnc1 [Clotrimrazole HCl, clotrimazole, reference compound]
T. cruzi amastigotes; 48 h incubation, 0.92 µM in Figure S3
  residual amastigotes at the Emax concentration: amastigotes that appeared to remain

## COc1ccc(C)c2sc(N(Cc3cccnc3)C(=O)c3ccc(C#N)cc3)nc12 [MMV001241]
HEK293 cells; at 79.4 μM, solid sample
  HEK293 % activity at highest dose: 44% at 79.4 μM
HEK293 cells
  Selectivity (SI) of T. cruzi amastigotes to HEK293 cells: > 34.22
3T3 host cells; based on solid samples
  SI (3T3): > 31.59

## Cc1[nH]c2ccccc2c(=O)c1CC=C(Cl)Cl [MMV665994, 3-(3,3-Dichloro-2-propen-1-yl)-2-methyl-4(1H)-quinolinone]
HEK293 cells
  Selectivity (SI) of T. cruzi amastigotes to HEK293 cells: > 64.55
[2]; [5]
  IC50: 0.66 ± 0.7 µM
T. cruzi amastigotes; 48 h
  Emax at 18 µM: 97%
T. cruzi trypomastigotes; [6]
  inhibition at 87 µM: 52%
3T3 host cells; based on solid samples
  SI (3T3): > 59.59

## O=C(NC(c1ccccc1)c1ccc2cccnc2c1O)c1ccccc1 (stereo not drawn) [MMV666080]
HEK293 cells
  activity / cytotoxicity against HEK293 cells: active against HEK293 cells
HEK293 cells; [7]
  IC50: 2.88 ± 0.9 µM
T. cruzi trypomastigotes
  activity against the trypomastigote: active against the trypomastigote life cycle form
T. cruzi trypomastigotes; Malaria Box DMSO sample
  IC50: 0.9 ± 0.06 µM
T. cruzi trypomastigotes; Malaria Box solid sample
  IC50: 0.52 ± 0.04 µM
3T3 host cells; based on solid samples
  SI (3T3): > 25.77
3T3 host cells; [8]
  cytotoxicity: 40%
3T3 host cells; read-out: 3T3 % activity highest dose, at 36.6 μM, solid sample
  cytotoxicity: 34%

## CC[C@@H]([C@H](C)O)n1ncn(-c2ccc(N3CCN(c4ccc(OC[C@@H]5CO[C@@](Cn6cncn6)(c6ccc(F)cc6F)C5)cc4)CC3)cc2)c1=O [posaconazole, reference compound]
Y strain infection; 72 h exposure
  reduction of Y strain infection: 84%
Y strain infection; exposure to 80 nM for 48 h
  reduction of Y strain infection: approximately 60%
[3]
  parasites reduced by: 93%
T. cruzi amastigotes; Emax of 50 nM, 48 and 72 h (Figure S5)
  residual amastigotes at the Emax concentration: presence of a small number of amastigotes could be seen
T. cruzi amastigotes; 48 h
  IC50: 6 ± 0.6 nM
T. cruzi amastigotes; 72 h
  IC50: 4.9 ± 3.6 nM

## COc1ccccc1N1CCN(C(CNS(=O)(=O)c2ccc(Cl)cc2)c2cccnc2)CC1 (stereo not drawn) [MMV665914, 4-chloro-N-(2-(4-(2-methoxyphenyl)piperazin-1-yl)-2-(pyridin-3yl)ethyl) benzene sulfonamide]
HEK293 cells
  Selectivity (SI) of T. cruzi amastigotes to HEK293 cells: > 45.90
T. cruzi amastigotes; 18 μM, 48 h incubation
  % of infections removed at Emax concentration: 97%
T. cruzi amastigotes; 18 μM, 72 h incubation
  % of parasites removed at Emax concentration: 99%
3T3 host cells; based on solid samples
  SI (3T3): > 42.37
3T3 host cells; [8]
  cytotoxicity: 25%

## O=C(Nc1nc(-c2ccccn2)cs1)c1ccccc1Br [MMV665909]
HEK293 cells; [7]
  IC50: 1.97 ± 0.65 µM
T. cruzi trypomastigotes
  activity against the trypomastigote: active against the trypomastigote life cycle form
T. cruzi trypomastigotes; Malaria Box DMSO sample
  IC50: 1.08 ± 0.01 µM
T. cruzi trypomastigotes; Malaria Box solid sample
  IC50: 1.05 ± 0.13 µM
3T3 host cells; [8]
  cytotoxicity: 35%
3T3 host cells; read-out: 3T3 % activity highest dose, at 73.3 μM, solid sample
  cytotoxicity: 44%

## COc1ccc(C[C@H](N)C(=O)N[C@H]2[C@@H](O)[C@H](n3cnc4c(N(C)C)ncnc43)O[C@@H]2CO)cc1 [Puromycin, puromycin]
HEK293 cells; Homo sapiens, HEK293, 48 h
  IC50: 0.28 ± 0.04 µM
HEK293 cells
  Selectivity (SI) of T. cruzi amastigotes to HEK293 cells: 0.12
[2]; [4]
  IC50: 2.35 µM
[2]; [5]
  IC50: 2.54 ± 0.13 µM
3T3 host cells; based on solid samples
  SI (3T3): 1.48
3T3 host cells; library DMSO stock
  SI (3T3): 0.97
3T3 host cells; solid sample
  SI (3T3): 1.75
3T3 host cells; Mus musculus, read-out: Host IC50 ± stdev, 3T3, run of library DMSO retest
  IC50: 3040 ± 520 nM
3T3 host cells; Mus musculus, read-out: Host IC50 ± stdev, 3T3, run of solid sample retest
  IC50: 2760 ± 690 nM

## Cc1cc(C2CCCCC2)n(O)c(=O)c1 [Ciclopirox Olamine, ciclopirox olamine]
HEK293 cells; Homo sapiens, HEK293, 48 h
  IC50: 1.4 ± 1.07 µM
HEK293 cells; Table 2 footnote a, solid sample
  Selectivity index (SI) to HEK293 cells: 0.36
3T3 cells
  activity against 3T3 cells: 38%
[1]
  cytotoxicity at 48 h, 136.5 µM: 42%
3T3 host cells; library DMSO stock
  SI (3T3): >3.54
3T3 host cells; solid sample
  SI (3T3): > 35.0
3T3 host cells; Mus musculus, read-out: Host % activity at highest dose
  activity at 19 µM: 53%

## COc1ccc2sc(N(Cc3cccnc3)C(=O)c3ccc(C#N)cc3)nc2c1 [MMV001239, 4-cyano-N-(5-methoxy-1,3-benzothiazol-2-yl)-N-(pyridin-3-ylmethyl)benzamide]
HEK293 cells
  activity / cytotoxicity against HEK293 cells: no cytotoxicity detected
  Selectivity (SI) of T. cruzi amastigotes to HEK293 cells: > 22.37
[2]; [5]
  IC50: 0.86 ± 0.006 µM
T. cruzi amastigotes; 18 μM, 48 h incubation
  % of infections removed at Emax concentration: Ninety
T. cruzi amastigotes; 48 h
  Emax at 18 µM: 90%
3T3 host cells
  cytotoxicity against 3T3 cells: no cytotoxicity detected
3T3 host cells; based on solid samples
  SI (3T3): > 20.65
